Screening data from PubChem BioAssay.
Only a selection was taken, and hits are over-represented in it overall.
INS promoter act: activators of insulin promoter-driven GFP, primary screen, imaging, TRM-6 cells (human fetal islet line), eGFP reporter, cell count; plate-scaled: unstimulated 0, stimulated control 100; activation, % at 2 µM; actives 0.81% (n = 130,000); AID 1296, 2008;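 active means activation at 2 µM above a set limit, confirmed on inspection of the cell images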;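 further: share of cells whose green reporter signal exceeds an intensity cutoff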
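test system = TRM-6 insulin promoter–eGFP reporter cells | benchmarks = stimulated versus unstimulated wells as plate controls | read-out basis = percent cells above green-intensity threshold, converted to percent activation versus plate controls | detection = fixed-cell fluorescence microscopy, eGFP plus Hoechst | incubation = tamoxifen pre-incubation 15 h overnight, then compound exposure 48 h at 37 °C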
Numbers stand for hits; . = inactive.

SMILES | INS promoter act
Cc1ccc(N(C(=O)Cn2nnc(-c3ccccc3)n2)C(C(=O)NC2CCCCC2)c2ccccn2)cc1C (stereo unspecified) | 343.8
COc1cc(C2C(C(=O)c3ccc(C)o3)=C(O)C(=O)N2c2cc(C)on2)cc(Br)c1O (stereo unspecified) | .
Cc1cc(=O)n2[nH]c(C(=O)O)nc2n1 | 76.7
Cc1ccc(SC(C)C(=O)Nc2ccccc2C(=O)N2CCOCC2)cc1 (stereo unspecified) | 82.9
N#Cc1c2c(c(=S)n(-c3ccccc3)c1N)CCCC2 | 273.3
CCc1ccc(NC(=O)CC2C(=O)Nc3c2c(=O)n(C)c(=O)n3C)cc1 (stereo unspecified) | .
CCCC(=O)Nc1ccc(Cl)c(NC(=O)c2cccnc2Cl)c1 | .
CC(=O)c1cccc(NC(=O)/C=C/c2ccc([N+](=O)[O-])s2)c1 | 614.3
Cn1c(-c2cccs2)[n+](C)c2ccccc21 | .
Cc1cccc(N2C(S)=C(C#N)C(=O)NC23CCCCC3)c1 | .
COc1ccc(CCCC(=O)Nc2ccc(F)cc2)cc1 | .
CSc1ccc(CNc2ccc(C)c(C)c2)cc1 | .
CSc1nccc(-c2nn(-c3ccc(C)cc3)ccc2=O)n1 | .
CCOC(=O)c1ccc(NC(=O)Cn2ncc(Cl)c(Cl)c2=O)cc1 | .
CN(CCc1ccccn1)c1ncnc2[nH]ncc12 | .
Cc1nnc(NC(=O)c2ccc(C)c(S(=O)(=O)N3CCCCCC3)c2)s1 | .
CCS(=O)(=O)N1CCCC(C(=O)NCc2ccc3c(c2)OCO3)C1 (stereo unspecified) | .
O=C(CSc1nnnn1C1CCCC1)Nc1cccc(NC(=O)c2ccco2)c1 | 830
Cc1ccc(S(=O)(=O)NC2=NCN(C3CCCCC3)CN2)cc1 | 125
COC(=O)COc1ccc(S(=O)(=O)Nc2ccc(C(N)=O)cc2)cc1C | .
COc1cc(C)nc(NC(=O)COc2ccc(Cl)cc2C)n1 | .
O=C(CCCn1c(=S)[nH]c2cc3c(cc2c1=O)OCO3)NC1CC1 | .
O=C(COC(=O)CCOc1ccccc1)Nc1ncc(Cl)cc1Cl | .
NC(=O)c1sc2nc(N3CCCCC3)c3c(c2c1N)CCCC3 | .
CC1CN(C(=S)NC(=O)C2CCCCC2)CC(C)O1 (stereo unspecified) | .
SMILES | INS promoter act
O=c1c(-c2ccco2)[n+]([O-])c2ccccc2n1OCc1ccccn1 | .
CSc1nsc(NC(=O)Cc2ccccc2)n1 | 103.2
COC(=O)c1nonc1NCn1nnc2ccccc21 | .
O=C(CCn1c(=S)[nH]c2ccccc2c1=O)NCCc1ccc(Cl)cc1 | .
CCCCN1C(=O)C2(NNc3ccccc3O2)c2ccccc21 (stereo unspecified) | 170
COc1ccc(CCNC(=O)/C=C/C(=O)O)cc1 | .
C=CCSc1nnc(NC(=O)CSc2ccccn2)s1 | 425.0
O=C(CCN1C(=O)/C(=C/C=C/c2ccccc2)SC1=S)Nc1cccnc1 | .
O=C(N/C(=C\c1ccc([N+](=O)[O-])cc1)C(=O)N1CCCCC1)c1ccccc1Br | .
CCOC(=O)N1CCN(CCC(=O)Nc2ccc(C)cc2)CC1 | .
CC(Oc1ccc(Cl)cc1)c1ccnc(N)n1 (stereo unspecified) | .
O=C1c2ccccc2C(=O)c2c1oc(C(F)(F)F)c2C(=O)c1ccccc1 | .
O=C1c2cccc3c(N4CCCCC4)ccc(c23)C(=O)N1c1ccc(Cl)cn1 | .
O=S(=O)(c1ccccc1)N1CCN(c2nc3ccccc3s2)CC1 | .
CCN1C(=O)/C(=C\c2ccc3c(c2)OCO3)C(C(=O)OC)=C1C | .
Cc1nn2c(-c3cccc(NC(=O)c4ccco4)c3)nnc2c2ccccc12 | .
COc1ccc(S(=O)(=O)NCCSCc2cccs2)cc1 | .
CCCOc1c(Cl)cc(C(=O)Nc2ccc3c(c2)OCO3)cc1OCC | .
COc1ccc(/C(O)=C2/C(=O)C(=O)N(CCN(C)C)C2c2cccnc2)cc1OC (stereo unspecified) | .
CCOC(=O)c1ccccc1NC(=O)c1ccc(N(C)S(C)(=O)=O)cc1 | .
COc1cccc(/C(O)=C2/C(=O)C(=O)N(CCN3CCOCC3)C2c2cccnc2)c1 (stereo unspecified) | 530.8
O=c1cc(O)nc(SCc2ccccc2)[nH]1 | 525.0
Cc1ccc(NC(=O)CCc2c(C)nc3ncnn3c2C)nc1 | .
CC(=O)c1ccc(NS(=O)(=O)c2ccc(N)cc2)cc1 | .
COc1ccc(N2CCN(C(=O)C34CCC(C)(C(=O)C3)C4(C)C)CC2)cc1 (stereo unspecified) | .
SMILES | INS promoter act
O=C(NCCCn1ccnc1)c1cc(-c2ccc3c(c2)OCO3)on1 | .
O=C(CSc1ccc(-c2cccc([N+](=O)[O-])c2)nn1)N1CCCCCC1 | .
CSc1ccc(S(=O)(=O)Nc2ccc(F)cc2)cc1 | 420
Cc1ccc(N2C(=O)/C(=C\c3ccco3)SC2=S)cc1 | .
CN(CC(=O)N1CCCCCC1)S(=O)(=O)c1ccc(F)cc1 | .
COc1ccc(C(=O)NC(=S)N2CCN(C)CC2)cc1Br | .
O=C(CCn1nnc2ccccc21)N/N=C\Cc1ccccc1 | .
CCC(C)(C)NC(=O)C(c1cccnc1)N(C(=O)c1csnn1)c1ccc(C)cc1 (stereo unspecified) | .
CC(C)C(NC(=O)C12CC3CC(CC(C3)C1)C2)C(=O)N/N=C/C1=C(N2CCOCC2)C(=C\c2ccc([N+](=O)[O-])cc2)/CC1 (stereo unspecified) | .
COC(=O)CCC(=O)Nc1cccc(Cl)c1 | .
COc1ccccc1/C=C/C(=O)OCC(=O)c1c(N)n(C)c(=O)n(C)c1=O | .
N/C(=N\OC(=O)c1ccc(Br)cc1)c1ccccc1 | .
O=C(c1cccs1)N1CCN(Cc2ccccn2)CC1 | .
CC(C)(C)OC(=O)N1CCCC1C(=O)NCCc1ccccc1 (stereo unspecified) | .
O=C(O)CSc1c(-c2cccs2)[nH]c2ccccc12 | .
CCCC(=O)C1=C(O)C(C(=O)OC)C(C)(C)CC1=NC(C)C (stereo unspecified) | 480.0
O=C(Nc1cccc2ccccc12)c1cn(-c2ccccc2)nc1-c1cccs1 | .
O=C(Nc1nc2c(s1)CCc1ccccc1-2)c1ccco1 | .
CCOC(=O)Cn1cnc([N+](=O)[O-])n1 | .
CCNC(=S)Nc1cc(Cl)ccc1Oc1ccccc1 | .
Cn1cccc1C(=O)NC(=O)COC(=O)C12CC3CC(CC(O)(C3)C1)C2 | .
COC(=O)c1cn(CC(=O)N2CCCCCC2)c2ccccc12 | .
CN1/C(=C\C(=O)Nc2ccc(Br)cc2)C(C)(C)c2ccccc21 | .
O=C(NCCc1c[nH]c2ccccc12)C(=O)NCC(c1ccco1)N1CCN(c2ccccc2)CC1 (stereo unspecified) | .
O=C(CCn1c(=O)[nH]c2ccsc2c1=O)NCc1ccc(F)cc1 | .
SMILES | INS promoter act
Clc1ccc(Br)cc1-c1nc(-c2cccnc2)no1 | .
Cc1cccc(OCc2n[nH]c(=S)n2C2CCCCC2)c1 | .
S=C(c1ccc(-c2ccc(Cl)cc2)o1)N1CCCCC1 | .
Clc1ccc(-c2nc(Cc3ccccc3)no2)cc1 | 84
CC(C)=NOCc1ccc(-c2cn([C@@H]3COC[C@H]3O)nn2)cc1 | .
CCCC(C)C(=O)NCc1ccc2c(c1)OCO2 (stereo unspecified) | .
Cc1ccc(S(=O)(=O)NCCNC(=O)C2CCCNC2=O)cc1 (stereo unspecified) | .
